STAT1 act: STAT1 signaling activators, primary screen, cell-based, HTS, luciferase reporter; NIH 3T3 STAT1-luciferase reporter, IFN-gamma, luminescence; 100% = IFN-gamma alone, no compound; activation (% of control), % at 5.5 µM; 200,000 tested, 2.6% active; AID 932, 2007;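 active means activation above the screen-wide mean activation plus 3 SD, cut at about 130% in these data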
NF-kB neuron act: activators of NF-kB expression in neurons, primary screen, cell-based, HTS. human neuronal cells, NF-kB reporter expression; hits give high values. fold change at 12.5 µM. 190,000 tested, 1.6% active; in the data active means fold change above about 3.3
Pf gametocyte: late stage P. falciparum gametocyte viability inhibitors, primary screen, ATP luminescence, HTS. P. falciparum stage V gametocytes, 24 h. inhibition, % at 10.9 µM. 150,000 tested, 0.065% active;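 active means inhibition above the mean plus 3 SD of compounds within the control limits, set per campaign, cut at about 38% in these data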
APP 5'UTR act: activators of APP 5'UTR luciferase reporter, primary screen, SH-SY5Y cells | 190,000 tested, 1% active | SH-SY5Y APP 5'UTR luciferase reporter, luminescence; zero percent = DMSO vehicle wells | activation, % at 2 µM;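 active means activation above a set limit, based on mean plus 3 SD of controls, cut at about 140% in these data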
STAT1 inh: STAT1 signaling inhibitors, primary screen, cell-based, HTS, luciferase reporter. NIH 3T3 STAT1-luciferase reporter, IFN-gamma, luminescence. inhibition, % at 5.5 µM. 200,000 tested, 0.35% active. AID 920, 2007;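 active means inhibition above a set limit, the mean inhibition across all tested compounds plus 3 SD, cut at about 34% in these data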
STAT3 act: IL-6 driven STAT3 reporter potentiators, primary screen, U3A cells, luciferase, luminescence, MLSCN library; IL-6 STAT3-luciferase reporter; 100% = signal with IL-6 EC80 alone; activation (% of control), % at 5.6 µM; 190,000 tested, 0.91% active; AID 871, 2007;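 active means activation above the screen-wide mean of compound activation plus 3 SD, cut at about 130% in these data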
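system = STAT3-luciferase reporter U3A cells | reagent = IL-6 stimulus at 33 ng/mL final | timing = 1 h compound pre-exposure, 6 h IL-6 stimulation, 37 °C | measured by = luminescence | evaluation = % activation versus median of IL-6-stimulated wells | control set = IL-6-only wells as 100% reference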
Of the large screens only hits and unclear results are named; the others gave an inactive call. The list is not random: actives were taken first. Their share in the collection is about 3.9%.

Cc1ccc(Nc2nc3ccccc3o2)cc1F	STAT1 act 132.7, APP 5'UTR act 136.2
COc1ccc(/C=C2\SC(=O)N(CCNC(=O)C3CCN(S(=O)(=O)c4cccs4)CC3)C2=O)cc1	STAT1 act 138.3 (no result: Pf gametocyte)
CN(C)c1ccc(NC(=O)Oc2ccccc2)cc1	STAT1 act 130.5 (no result: Pf gametocyte)
Cc1ccc(C)c2sc(N)nc12	none (no result: Pf gametocyte)
O=C(COc1ccccc1)c1cn(CC(=O)N2CCCC2)c2ccccc12	none
CCOC(=O)c1cc(C(=O)Nc2cccc(C)c2)nn1C	STAT1 act 135, NF-kB neuron act 6.8 (no result: Pf gametocyte)
CSCc1ccc(C(=O)Nc2ccc(C(N)=O)cc2)cc1	STAT1 act 147
CC(=O)Nc1cc2cc(NS(=O)(=O)c3ccc(C)cc3)ccc2oc1=O	none (no result: STAT1 act, NF-kB neuron act, APP 5'UTR act, STAT1 inh, STAT3 act)
CCC(=O)Nc1cccc(-c2nnc(SCC(=O)NCc3ccco3)n2C)c1	none
CCOC(=O)c1sc(=NC(=O)c2ccc(Cl)s2)n(C)c1C	STAT1 act 151, APP 5'UTR act 146, STAT3 act 137
C/C(=N\NC(=O)c1ccccn1)c1ccc(C(=O)O)s1	STAT1 act 133 (no result: Pf gametocyte)
O=C(NCCN1C(=O)S/C(=C\c2ccc(F)cc2)C1=O)C1CCN(S(=O)(=O)c2cccs2)CC1	none (no result: Pf gametocyte)
CCCCCn1cnc2sc(CC)cc2c1=O	STAT1 act 144
CCOC(=O)c1sc(=NC(=O)c2cccs2)n(C)c1C	STAT1 act 133, NF-kB neuron act 5.4, APP 5'UTR act 141
CC(=O)Nc1ccc(/C(C)=N/NC(=O)c2ccc(CN3CCOCC3)cc2)cc1	none
O=C(N/N=C/c1cccs1)c1ccc2c(c1)OCO2	STAT1 act 129 (no result: Pf gametocyte)
COc1ccc(CCn2cnc(=O)c(C#N)c2C)cc1OC	none (no result: Pf gametocyte)
O=C(COc1ccc(F)cc1)N1CCC(c2ccccc2)C1 (stereo not given)	STAT1 act 135.8
c1cc(CNC2=NCCCCC2)ccn1	none
CCC(=O)Oc1ccc(C2NC(=O)c3ccccc3O2)cc1OC (stereo not given)	none (no result: STAT1 act, NF-kB neuron act, APP 5'UTR act, STAT1 inh, STAT3 act)
Cc1ccc(CN2CCN(Cc3cccn3-c3nccs3)CC2CCO)cc1 (stereo not given)	none
Cc1ccc(-c2nnc(-c3ccccc3)o2)cc1	NF-kB neuron act 7.9 (no result: Pf gametocyte)
O=C(/C=C/c1ccc2c(c1)OCO2)Nc1nc(-c2ccc(F)cc2)cs1	none (no result: Pf gametocyte)
N/C(Cc1nc(-c2ccc(Br)cc2)cs1)=N\O	none
O=C(Nc1ccc(Cl)cc1)c1ccc2c(c1)OCO2	STAT1 act 139, NF-kB neuron act 6.8, APP 5'UTR act 193 (no result: Pf gametocyte)
COc1ccccc1C1CC(c2cccs2)=NN1C(=O)CCC(=O)O (stereo not given)	none (no result: STAT1 act, NF-kB neuron act, APP 5'UTR act, STAT1 inh, STAT3 act)
CC1=NN(c2ccc(F)cc2)C(=O)C1C(c1cccc(O)c1)c1c(C)[nH]n(-c2ccc(F)cc2)c1=O (stereo not given)	STAT3 act 153.0
O=C(NCc1ccccc1)NC(O)C(Cl)(Cl)Cl (stereo not given)	none
O=C(Nc1nnc(C2CCCCC2)s1)c1ccco1	STAT1 act 130
Cc1ccc2nc(-c3ccccn3)oc2c1	NF-kB neuron act 4.46, APP 5'UTR act 175.6
Oc1ccc(-c2cnc3ccccc3n2)cc1	none (no result: STAT1 act, NF-kB neuron act, APP 5'UTR act, STAT1 inh, STAT3 act)
C/C(=N/NC(=O)c1cnccn1)c1cccs1	STAT1 act 135 (no result: Pf gametocyte)
COc1ccc2nc(NC(=O)CSC3=NCCS3)sc2c1	none (no result: Pf gametocyte)
O=C(Nc1nccs1)c1ccc(-c2ccc(Cl)cc2)o1	STAT1 act 138, NF-kB neuron act 6.1
c1cc2c(cc1-c1csc(NNC3=NCCCCC3)n1)OCCO2	STAT1 act 144
COc1ccc(OC(=O)c2cnn(-c3ccccc3)c2C)cc1	STAT1 act 150, NF-kB neuron act 5.9 (no result: Pf gametocyte)
Cc1cc(N)n(-c2cc(C)c3ccccc3n2)n1	NF-kB neuron act 4.5, APP 5'UTR act 137
O=C(Nc1cc(C(F)(F)F)ccc1N1CCOCC1)c1ccc2ccccc2n1	STAT3 act 133.7
CCOC(=O)c1ccc(NC(=S)N2CCN(CCNC3=CC(=O)CC(C)(C)C3)CC2)cc1	none (no result: Pf gametocyte)
C1CCN=C(Nc2nc3c(s2)CCCC3)CC1	STAT1 act 131
Cc1ccnc(N/N=C/c2ccccc2)n1	STAT1 act 145
C/C(=N\NC(=O)c1ccc(NS(=O)(=O)c2cccs2)cc1)c1cccs1	none
COC(=O)c1ccc(NC(=O)CN(c2ccc(OC)cc2)S(C)(=O)=O)cc1	STAT1 act 134
COc1cccc2cc(-c3csc(CCn4nc(C)cc4C)n3)c(=O)oc12	none
O=C(/C=C\c1ccc(-c2cccc([N+](=O)[O-])c2)o1)N1CCOCC1	STAT1 act 128.6
COCCNC(=O)c1cc(-c2cccs2)on1	STAT1 act 135, NF-kB neuron act 6.4 (no result: Pf gametocyte)
O=C(NCc1cccnc1)NC1(C(F)(F)F)Oc2ccccc2O1	NF-kB neuron act 3.47
CCCCc1nc2cc(Cl)ccc2o1	none
CC1CCN(c2ccc(NC(=O)Cc3ccccc3)cc2)CC1	STAT1 act 142
O=C(NNC1=C(C(=O)C(F)(F)F)CCC1)c1ccccc1Cl	none (no result: Pf gametocyte)
CC(NC(=O)Nc1ccc([N+](=O)[O-])cc1)C(c1cccs1)N1CCCC1 (stereo not given)	none
Clc1cccc(-c2nc(-c3ccccn3)no2)c1	STAT1 inh 53.9 (no result: Pf gametocyte)
Cc1ccc(O)c(/C=N/NC(=O)c2[nH]ncc2Br)c1	STAT1 act 131.4, NF-kB neuron act 8.05
CC(C)C(=O)Nc1ccc(NC(=O)c2ccc3c(c2)OCO3)cc1	none (no result: STAT1 act, NF-kB neuron act, APP 5'UTR act, STAT1 inh, STAT3 act)
Cc1ccc(NC(=O)CSc2n[nH]c(=O)n2C2CC2)cc1S(=O)(=O)N1CCOCC1	none (no result: Pf gametocyte)
c1cc2c(cc1Nc1nc(-c3ccc4c(c3)OCO4)cs1)OCCO2	STAT1 act 137 (no result: Pf gametocyte)
CC(=O)Nc1ccc(C(=O)Nc2ccc3c(c2)OCO3)cc1	none
Cc1cccc(/C=C2\CCC(=C3SCCCS3)C2=O)c1	APP 5'UTR act 172 (no result: Pf gametocyte)
Cc1ccc(C23CC4CC(CC(C(=O)NC(C(=O)O)C(C)C)(C4)C2)C3)cc1 (stereo not given)	none (no result: STAT1 act, NF-kB neuron act, APP 5'UTR act, STAT1 inh, STAT3 act)
CC(=O)Nc1ccc(C2C(=O)c3ccccc3C2=O)cc1	none (no result: STAT1 act, NF-kB neuron act, APP 5'UTR act, STAT1 inh, STAT3 act)
O=C(NNc1c(Cl)cccc1Cl)c1cccs1	none (no result: STAT1 act, NF-kB neuron act, APP 5'UTR act, STAT1 inh, STAT3 act)
COc1cc(/C=N/n2c(C)n[nH]c2=S)ccc1OCc1ccc(F)cc1	STAT1 act 129.4 (no result: Pf gametocyte)
COc1ccc(S(=O)(=O)NCCOc2cccc3cccnc23)cc1OC	STAT1 act 129
Cc1ccccc1-c1noc(-c2ccc(O)cc2)n1	STAT1 act 140.3, NF-kB neuron act 7.71, APP 5'UTR act 156.5 (no result: Pf gametocyte)
Cc1ccc(N=Nc2[nH]c3ccccc3c2O)cc1	STAT1 act 129.5, STAT3 act 170.9
COc1ccc(N2C(N)=NC(N)=NC2(C)C)cc1	NF-kB neuron act 3.9 (no result: Pf gametocyte)

Source: PubChem
